# Measured values from article PMC10091778 (Drug Development Research, 2022).
# What was measured:
# [1] = test system: A431 epidermoid carcinoma cancer cell line; details: 15 µM treatment; ref LaBarbera et al., 2009; cited from earlier work
# [2] = test system: Hep3B hepatocellular carcinoma cells; details: 35 µM for 24 h; ref Lu et al., 2022; cited from earlier work
# [3] = test system: 4T1 breast carcinoma cells; test: 4T1 murine breast cancer model; type: in vivo, BALB/c mice; details: 27th day; 60 mg/kg daily i.p.; mean ± SEM, n = 10; untreated 768 ± 134
# [4] = test system: HL‐60 cells; test: Mitochondrial membrane depolarization by JC-1 staining; type: cell-based, human; details: 16 h, untreated 7.6 ± 0.6%
# [5] = test system: HL‐60 cells; test: Sub-G1 DNA fragmentation analysis by flow cytometry; type: cell-based, human; details: 6 µM, 72 h; mean ± SD; untreated 11.7 ± 1.2%
# [6] = test system: HL‐60 human acute promyelocytic leukemia cells; test: Resazurin cell viability assay on HL-60 cells; type: cell-based; details: HL-60, 72 h, read-out: IC50 HL‐60
# Outline: (§1)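 Cells were seeded in 96-well plates (4T1 10,000, A549 10,000, HL-60 20,000 per well), with adherent lines settling overnight. Test compound came from a 10 mM DMSO stock, serially diluted in medium to 1.56–50 µM (some 39 nM–12.5 µM), for 72 h; three biological replicates. Resazurin (0.15 mg/ml stock, 20 µl per 100 µl) ran 2 h at 37 °C, read at 530/580 nm. Viability was set against untreated and blank wells; IC50 from curves.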
# [7] = test system: HL‐60 cells; test: Annexin V / propidium iodide flow cytometry; type: cell-based, human; details: 6 µM, 24 h, mean ± SD
# Outline: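 HL-60 cells (100,000) were treated for 24 h at 1, 3 or 6 µM, then resuspended in Annexin V binding buffer (0.01 M HEPES, 0.14 M NaCl, 2.5 mM CaCl2). Annexin V-Alexa 488 was added for 15 min in the dark at room temperature, then PI (10 µg/ml). Quadrant percentages were taken by flow cytometry; three biological replicates, mean ± SD; two-tailed t test against untreated.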
# [8] = test system: 4T1, A549, and HL‐60 cells; type: cell-based; details: resazurin assay, 72 h, up to 50 µM, three cancer cell lines
# Outline: as §1
# [9] = test system: 4T1 murine triple negative breast cancer cells; test: Resazurin cell viability assay on 4T1 cells; type: cell-based; details: Mus musculus, 4T1, 72 h, read-out: IC50 4T1
# Outline: as §1
compound,measurement,setting,value
Naamidine A,"Apoptotic effect in A431, in words",[1],apoptotic effects
C=CC(C)(CC/C=C(\C)CCC=C(C)C)S(=O)(=O)CCN=C(N)N (stereo not drawn) [(−)‐Agelasidine A],"Apoptosis and mitochondrial effect in Hep3B, in words",[2],Annexin V+ apoptosis and mitochondrial membrane depolarization
"Nc1nc(-c2cccc(NC(=O)c3cc4cc(Cl)ccc4[nH]3)c2)c(C(=O)c2ccccc2)[nH]1 [Compound 29, N‐(3‐(2‐amino‐5‐benzoyl‐1H‐imidazol‐4‐yl)phenyl)‐5‐chloro‐1H‐indole‐2‐carboxamide]",4T1 tumor volume,[3],443 ± 54 mm^3
same,Cells with green JC‐1 accumulation (depolarized MMP),[4]; 3 µM,9.4 ± 1.1%
same,Cells with green JC‐1 monomers (depolarized MMP),[4]; 6 µM,29.7 ± 2.1%
same,DNA fragmentation (sub‐G1 population) of HL‐60 cells,[5],64.3 ± 2.1%
same,IC50,[6],4.03 µM
same,Early apoptotic cells (AnnV+/PI−),[7]; untreated 1.9 ± 0.5%,11.4 ± 1.1%
same,Necrotic cells (AnnV−/PI+),[7]; untreated 3.6 ± 1.6%,5.9 ± 1.1%
same,Late apoptotic cells (AnnV+/PI+),[7]; untreated 9.5 ± 2.7%,44.7 ± 4.8%
same,Living cells (AnnV−/PI−),[7]; untreated 85 ± 3.9%,37.8 ± 4.6%
same,Cytotoxic / antiproliferative activity in words,[8],hampered the viability of all three tested cell lines
same,IC50,[9],3.1 µM
